Measurements as given in ChEMBL document CHEMBL2321727, “The impact of introducing a histidine into an apolar cavity site on docking and ligand recognition” (J Med Chem, 2013).

What was measured:
[1] = system: Endolysin (Enterobacteria phage T4), P00720 [L99A,M102H]; assay: Binding affinity to Enterobacteria phage T4 lysozyme L99A/M102H double mutant expressed in Escherichia coli BL21(DE3) assessed as change in melting temperature at 0.5 mM at pH 6.8 by circular dichroism analysis; conditions: Tequatrovirus T4
Outline: (§1)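 CD thermal unfolding at pH 6.8 of Ni-NTA-purified T4 lysozyme L99A/M102H expressed from pET-28 in E. coli BL21(DE3). Ligand added from DMSO to 0.5 or 1 mM final, 0.1% DMSO final in all samples and controls. ΔCp set to 8.1 kJ mol⁻¹ K⁻¹. ΔTm ≥0.4 °C scored as binding. ΔGmelt = ΔTm × ΔH/Tm.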

[2] = system: Endolysin (Enterobacteria phage T4), P00720 [L99A,M102H]; assay: Binding affinity to Enterobacteria phage T4 lysozyme L99A/M102H double mutant expressed in Escherichia coli BL21(DE3) assessed as change in melting temperature at 0.5 mM at pH 5.4 by circular dichroism analysis; conditions: Tequatrovirus T4
Outline: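 T4 lysozyme L99A/M102H from pET-28 in E. coli BL21(DE3), purified on Ni-NTA, ≥95% pure. Thermal melts followed by CD at pH 5.4, at least in triplicate. Ligand added from DMSO to 0.5 mM final, 0.1% DMSO final, controls included. ΔCp set to 10.5 kJ mol⁻¹ K⁻¹. Binder cutoff is ΔTm ≥0.4 °C. ΔGmelt = ΔTm × ΔS, with ΔS = ΔH/Tm.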

[3] = system: Endolysin (Enterobacteria phage T4), P00720 [L99A,M102H]; conditions: Tequatrovirus T4
Endolysin = Endolysin (Enterobacteria phage T4, UniProt P00720, L99A/M102H); set-up: species or system Tequatrovirus T4
[4] = system: Endolysin (Enterobacteria phage T4), P00720 [L99A,M102H]; conditions: Tequatrovirus T4; remark: listed apart in the source
[5] = system: Endolysin (Enterobacteria phage T4), P00720 [L99A,M102H]; assay: Binding affinity to Enterobacteria phage T4 lysozyme harboring L99A/M102H double mutant expressed in Escherichia coli BL21(DE3) assessed as change in melting temperature at 1 mM at pH 6.8 by circular dichroism analysis; conditions: Tequatrovirus T4; outline: as §1
[6] = system: Endolysin (Enterobacteria phage T4), P00720 [L99A,M102H]; conditions: Tequatrovirus T4; remark: listed apart in the source
[7] = system: Endolysin (Enterobacteria phage T4), P00720 [L99A,M102H]; conditions: Tequatrovirus T4; remark: listed apart in the source

Compound	ΔTm [3] [°C]	also measured
Nc1ccccc1		ΔTm [1]: 0.5 °C; ΔTm [2]: 0.2 °C
Oc1cc(C(F)(F)F)ccn1	0.1	
C#Cc1ccccc1N		ΔTm [1]: 0.5 °C; ΔTm [2]: 0.5 °C
Clc1n[nH]c2ncccc12		ΔTm [1]: 1 °C; ΔTm [2]: 0.1 °C
Nc1ncc(Cl)s1	1.1	
Brc1c[nH]cn1	0.4	Kd (Endolysin): 317 µM
O=C(O)C(F)(F)F		ΔTm [4]: -0.8 °C
OCc1ccc(Cl)c(Cl)c1	0.2	
Cc1cc(C)[nH]n1	-0.3	ΔTm [5]: 1.4 °C
FC(F)(F)c1c[nH]cn1	1	
CC(CO)c1ccccc1 (configuration not stated)	0.1	
CCc1cc(O)ccc1Cl	-0.9	
Cc1cc(C(F)(F)F)n[nH]1	1.9	
CSc1ccc(F)cc1	0.4	
N#CNC#N	-0.6	
O=[N+]([O-])c1ccc(O)cc1	5	ΔTm [5]: 4.5 °C
Nc1cc(F)c(F)cc1Br	0.2	ΔTm [5]: 0.8 °C

Compound	ΔTm [3] [°C]	also measured
N#Cc1ccc([N+](=O)[O-])s1	0.2	
N#Cc1cc(Br)ccc1O	2.2	
OCCn1cccn1	0.3	
N#Cc1ccccc1O		ΔTm [6]: 0.6 °C
Cc1cc(C)n(CO)n1	-0.7	ΔTm [5]: 0.3 °C
C=CSc1ccccc1	1	
OCCS		ΔTm [7]: 0 °C
Nc1ccc(F)cc1Cl	-0.3	ΔTm [5]: 1.3 °C
O=Cc1cc(O)ccc1Br		ΔTm [2]: 0.9 °C
C=CCc1ccccc1O [2-ALLYLPHENOL]		ΔTm [7]: 2.9 °C
CC(=O)c1ccc(O)cc1	0.5	
OCc1cc(Cl)ccc1Cl	-0.1	
c1ccc2oncc2c1	0.2	
OCc1cccc(Br)c1	-0.7	
C#CC(O)c1ccccc1 (configuration not stated)		ΔTm [4]: 2.2 °C
c1ccncc1		ΔTm [5]: 0.1 °C
